A selection: hits, their analogues and other compounds. The true share with any hit is near 2.5%.
OX1R antag-1: antagonists of human orexin 1 receptor (OX1R) | O43613 | OX1R-expressing cells, FRET antagonist read-out | inhibition, % at 6.6 µM | 330,000 tested, 1.8% active; in the data active = inhibition mostly above about 38%, no sharp cut-off; inactive = mostly below about 40%
Target sequence (O43613 whole entry, looked up): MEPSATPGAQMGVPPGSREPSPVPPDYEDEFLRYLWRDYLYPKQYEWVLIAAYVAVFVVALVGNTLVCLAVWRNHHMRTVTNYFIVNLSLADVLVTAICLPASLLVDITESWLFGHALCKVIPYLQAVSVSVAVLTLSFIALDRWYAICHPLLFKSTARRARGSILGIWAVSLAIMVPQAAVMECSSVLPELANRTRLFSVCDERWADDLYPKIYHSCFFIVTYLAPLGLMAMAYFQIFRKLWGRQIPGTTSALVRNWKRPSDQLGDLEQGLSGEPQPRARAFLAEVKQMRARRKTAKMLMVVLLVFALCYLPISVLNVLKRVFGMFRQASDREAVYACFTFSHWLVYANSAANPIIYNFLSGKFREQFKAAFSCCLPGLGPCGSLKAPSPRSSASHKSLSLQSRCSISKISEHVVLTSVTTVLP
TRPML3 agonist: activates the human TRPML3 channel. Q8TDD5. activation, % at 3 µM. 220,000 tested, 0.29% active. HEK293 TRPML3-YFP, Fluo-8 calcium fluorescence; 100% = the carbachol control signal;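 active = activation above its plate's cutoff, the mean activation of the plate's test wells plus 3 SD, cut at about 12% in these data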
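system = HEK293 cells stably carrying human TRPML3-YFP | doses = one concentration, 3 µM nominal, 0.3% DMSO | timing = dye loading 1 h 37 °C then 30 min ambient, 125 s read | detection = Fluo-8 calcium dye fluorescence, ex 470-495, em 515-575 nm | benchmarks = high control carbachol 87 µM, low control DMSO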
OX1R antag-2: blocks the human orexin 1 receptor. inhibition, % at 5 µM. CHO/OX1R cells, Fluo-8 calcium fluorescence, orexin A. 330,000 tested, 0.43% active. O43613;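 active = inhibition above its plate's threshold, mean inhibition of all tested compounds on the plate plus 3 SD, cut at about 37% in these data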
CHO parental Ca: signal in parental CHO cells, OX1R antagonist counter-screen; AID 463079; parental CHO-K1, ATP-induced calcium, Fluo-8 fluorescence; inhibition, % at 5.6 µM; 330,000 tested, 0.63% active;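 active = inhibition above that plate's mean sample inhibition plus 3 SD, cut at about 26% in these data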
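Measured by: calcium-sensitive Fluo-8 fluorescence / Test system: CHO parental line / Controls: ATP-challenged DMSO wells low, unchallenged DMSO wells high / Measure: % inhibition / Compound: single nominal dose of 5.6 µM per compound / Replicates: single well per compound, no replicates / Reagent: ATP as calcium-mobilizing challenge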
zfTRPN1 agonist: agonists of zebrafish TRPN1 channel | activation, % at 3 µM | AID 1424 | HEK293 zebrafish TRPN1-YFP, Fluo-8 calcium fluorescence; 100% = response to 87 µM carbachol | 220,000 tested, 0.18% active;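 active = activation above its plate's cutoff, the mean activation of test wells on that plate plus 3 SD, cut at about 19% in these data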
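Material: zebrafish TRPN1-YFP in HEK293 cells. Doses: one dose of 3 µM, 0.3% DMSO. Incubation: dye 1 h 37 °C plus 30 min RT. Measured by: intracellular calcium fluorescence with Fluo-8.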
Hits are given with their value; 0 = inactive; - = no result given.

SMILES	OX1R antag-1	TRPML3 agonist	OX1R antag-2	CHO parental Ca	zfTRPN1 agonist
Cc1ccc(C(=O)CSc2cc(C)nc(SCC(=O)c3ccccc3)n2)cc1	0	0	0	44.4	0
C=CCn1c(SCC(=O)NCCO)nc2sc(C)c(C)c2c1=O	0	0	0	0	0
O=Nc1c(O)n(Cc2ccc(Cl)c(Cl)c2)c2ccccc12	0	0	0	38	0
Cc1cc(C)nc(/N=C(\N)Nc2cccc(OCc3ccccc3)c2)n1	0	61	73	40	72
COc1ccccc1OCC(=O)Nc1cccc(-c2nnc(-c3ccco3)o2)c1	46	0	0	0	0
O=C(N/N=C/c1cc(Cl)cc(Cl)c1O)c1ccncc1	0	0	0	0	23.9
O=C(OCC(=O)N1CCN(C(=O)c2ccco2)CC1)c1cc(-c2cccc(Br)c2)nc2ccccc12	61.6	0	0	0	0
CNS(=O)(=O)c1c(C)cc(C)c(N(C)S(=O)(=O)c2ccccc2)c1C	0	0	0	0	0
CN(C)c1ccc2nsnc2c1[N+](=O)[O-]	38.6	0	0	0	0
O=C(CCCSc1ccc(Cl)cc1)Nc1cc(S(=O)(=O)N2CCOCC2)ccc1O	0	-	0	0	-
CC(=O)c1ccc(OCc2ccc(C(=O)c3ccccc3)cc2)cc1	0	0	0	49	0
CC(C)Cc1ccc(C(C)C(=O)Nc2nccs2)cc1 (centres undefined)	0	0	49	43	0
CCCC(=O)N1CCN(c2ccc(NC(=O)c3cc4ccccc4o3)cc2Cl)CC1	90.9	0	59.7	61.3	0
NC1=Nc2cccc3cccc1c23	71.0	0	0	0	0
COC(=O)[C@@H](NC(=O)c1ccc2c(c1)S(=O)(=O)c1ccccc1C2=O)C(C)C	73	-	0	0	-
COc1ccc(CCn2c(=N)c(C(=O)NCc3ccco3)cc3c(=O)n4ccccc4nc32)cc1	47	0	0	0	0
Oc1ccc(C2=NN(c3ccccc3)C(c3ccc(F)cc3)C2)cc1 (centres undefined)	0	-	0	58	-
O=C(O)c1ccccc1-c1c2cc(I)c(=O)c(I)c-2oc2c(I)c(O)c(I)cc12	0	-	79.0	77.9	-
Cc1cc(C(=O)Nc2c(C)nn(Cc3c(Cl)cccc3Cl)c2C)no1	0	0	0	0	0
COc1cc(-c2noc(-c3cccs3)n2)cc(OC)c1OC	48	0	0	0	0
COC(C/C=C\C(=O)[C@@H](C)OCc1ccccc1)OC	0	-	0	0	-
COc1ccc(C(=O)NC(=S)NNC(=O)c2ccncc2)cc1Br	0	-	0	0	-
CCc1ccc(NC(=O)C2CCCN(S(=O)(=O)c3ccc4c(c3)CC(C)N4C(C)=O)C2)cc1 (centres undefined)	0	-	0	0	-
CCN(CC)C(=O)c1c(-c2ccccc2)oc2ccc(O)cc12	0	-	0	0	-
CC(C)C[C@H]1CN=C(Nc2ccccc2)N1CCc1cccc(F)c1	0	-	87.4	50.1	-
SMILES	OX1R antag-1	TRPML3 agonist	OX1R antag-2	CHO parental Ca	zfTRPN1 agonist
Cc1ccc(NC(=O)C[n+]2ccn(C3=C([O-])c4ccccc4C3=O)c2)cc1	0	0	0	0	0
Cc1cc2c(cc1C)CSC(c1ccccc1O)SC2	0	0	0	59	0
CC[C@H](C)[C@@H]1NC(=O)c2cc([N+](=O)[O-])cc(I)c2NCC[C@@H](C(N)=O)NC(=O)[C@H](CCCN=C(N)N)NC1=O	0	0	0	0	0
O=C(Nc1ccncc1)c1ccc2c(c1)C(=O)N(CC1CCCO1)C2=O (centres undefined)	53	0	0	0	0
Cc1ccc(Nc2nc(-c3cccnc3)cs2)cc1C	58	-	0	0	-
CCOC(=O)c1cc2c(=O)n3ccccc3nc2n(CCCOC)c1=NC(C)=O	51	0	0	0	0
Cc1ccc(C)c(NC(=O)C(=O)NCC2CCCN2S(=O)(=O)c2cccs2)c1 (centres undefined)	0	-	0	0	-
C/C(=N\NC(=O)c1cc2ccccc2cc1O)c1ccccn1	0	-	0	0	-
O=C(CSc1nnnn1C1CC1)N1CCN(c2ccccc2F)CC1	0	-	0	0	-
O=C(NCCSc1c(-c2ccccc2)[nH]c2ccccc12)c1cc2ccccc2oc1=O	56	0	0	0	0
O=C(N/N=C/c1c[nH]c2ccc(Br)cc12)c1ccc2c(c1)OCO2	68.6	0	0	0	0
O=[N+]([O-])c1ccc(S(=O)(=O)N(CC(O)CN2CCCCC2)c2ccccc2)cc1 (centres undefined)	48	-	0	0	-
O=C(c1ccc([N+](=O)[O-])cc1)N(Cc1ccc(Cl)cc1)N1C(=O)CCCC1=O	0	87	0	0	27
CCOC(=O)c1cnc(SCC(=O)Nc2cc(OC)ccc2OC)nc1N	0	0	0	34	0
C[C@H](CO)N1C[C@H](C)[C@@H](CN(C)C(=O)NC2CCCCC2)Oc2c(NC(=O)Cc3ccccc3)cccc2C1=O	0	-	0	0	-
COc1ccc(C(=O)NNC(=O)C23CC4CC(CC(C4)C2)C3)cc1OC	0	-	0	0	-
COc1ccc(S(=O)(=O)N2CCCCC2)cc1NC(=O)CCCNC(=O)c1ccc(Cl)cc1	0	-	0	0	-
Cc1ccc(/C=C/c2ccc(N(C)C)cc2)[n+](C)c1	39	-	0	0	-
Cc1nc2ccccc2c2c1CC(C(C)(Cl)Br)O2 (centres undefined)	0	0	0	51	0
COc1cccc(OC)c1Nc1nc(C)nc2c1nnn2Cc1ccccc1Cl	0	0	0	0	0
Cc1cccc(/C=C/c2nc3ccccc3c(=O)[nH]2)c1	69	0	0	0	0
O=C(CSc1ccccc1)Nc1ccc(Cl)c(S(=O)(=O)N2CCOCC2)c1	40	-	0	0	-
Cc1ccc(C(=O)NNC(=S)NC(=O)c2ccc(Cl)cc2Cl)cc1	0	42.8	57.1	45.0	70.5
Cc1c(NC(=O)C(C)c2ccc(CC(C)C)cc2)c(=O)n(-c2ccccc2)n1C (centres undefined)	0	0	0	0	0
Cc1cc(C(C)(C)C)oc1C(=O)N(CC(=O)NC1CCCC1)c1ccc(F)cc1	54	0	0	0	0
SMILES	OX1R antag-1	TRPML3 agonist	OX1R antag-2	CHO parental Ca	zfTRPN1 agonist
C=CC[C@H](CC(=O)NCCO)C(=O)N[C@H](COC(=O)[C@H](CC=C)CC(=O)OC(C)(C)C)Cc1c[nH]c2ccccc12	0	-	0	0	-
Cc1ccc(NC2CCCN(C(=O)c3ccccc3-c3ncc[nH]3)C2)cc1C (centres undefined)	0	-	0	0	-
COc1ccc(Cc2n[nH]c(=S)n2NC(=O)Nc2ccc(Cl)c(Cl)c2)cc1	58	0	0	52	0
CCCC(=O)OCCNC(=O)c1cc2ccccc2oc1=O	0	0	0	0	0
CCOC(=O)c1cc2c(=O)n3ccccc3nc2n(Cc2ccco2)c1=NC(=O)c1ccc(OC)cc1	0	0	0	0	0
CS(=O)(=O)C1=NSC2=NC(=O)/C(=C\c3cccn3-c3ccccc3Cl)C(=N)N21	64	0	0	0	0
COC(=O)c1c(C)oc(C)c1S(=O)(=O)N(Cc1ccccc1)C(C)C	0	0	0	0	0
CCOC(=O)c1sc(NC(=O)c2sccc2C)cc1C	42	0	0	0	0
CC(C)Cn1c(N)c(C(=O)COC(=O)Cc2cccs2)c(=O)n(C)c1=O	0	-	0	0	-
Cc1ccc(NC2=C(NCCO)C(=O)c3ccccc3C2=O)cc1	56	0	0	0	0
Cc1ccc(NC(=O)CC(C)c2ccccc2)cc1S(=O)(=O)N1CCOCC1 (centres undefined)	37	-	0	0	-
O=C(Nc1ccccc1)O/N=C/c1ccc(F)cc1	0	-	0	0	-
COc1ccc(OC)c(NS(=O)(=O)c2ccc(Br)s2)c1	0	0	0	38	0
CC(=O)Nc1ccc(S(=O)(=O)N(CC(=O)NC2CC2)Cc2ccccc2)cc1	0	-	0	0	-
